Assay [1] deals with MDA-MB-231 cells. Description: SRB cytotoxicity assay, MDA-MB-231. The format is cell-based, human. The following applies: Homo sapiens, MDA-MB-231, 48 h, read-out: Average cell death (%) MDA-MB-231. (In general: In SRB staining, fixed cells bind dye roughly in proportion to their protein.)
The test system of assay [2] is BCL-2 and Survivin expression in MDA-MB-231 cells. Description: Gene expression analysis by RT-qPCR. The format is cell-based, human. The method in brief:
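Cells were treated 48 h with varying test compound concentrations, then total RNA was extracted and checked spectrophotometrically. 2 μg RNA was reverse-transcribed to cDNA. BCL2 and Survivin transcripts were measured by RT-qPCR and quantified by the 2−ΔΔCt method against β2-microglobulin as reference gene.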

For assay [3], the system named is MDA-MB-231 cells. Description: 3D spheroid. The format is cell-based, human. The following applies: MDA-MB-231, methylcellulose, 8 days. The method in brief:
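Single-cell suspensions in 1.5% methylcellulose/DMEM with 20% FBS were seeded at 1 × 10^5 cells per well over a 1% agarose–DMEM base for non-adherent growth. Cells were treated with test compound (0.5, 1, 2 μM) or doxorubicin and incubated 8 days. Spheres (≥20 cells) were imaged by fluorescence microscopy and counted per microscopic field.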

The subject of another assay is MCF-7 cells. Description: SRB cytotoxicity assay, MCF-7. The format is cell-based, human. The following applies: Homo sapiens, MCF7, 48 h, read-out: Average cell death (%) MCF-7.
In the next assay the test system is 4T1 cells. Description: SRB cytotoxicity assay, 4T1. The following applies: Mus musculus, 4T1, 48 h, read-out: Average cell death (%) 4T1. The format is cell-based, murine. A digest of the protocol:
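Single-dose screen: cells in DMEM/10% FBS at 37 °C, 5% CO2, seeded at 3000 per well, attached 24 h, then exposed to test compound at 25 μM final for 48 h. Fixed in cold 10% TCA, 1 h, 4 °C; stained 0.057% SRB, 30 min, dark, room temperature; rinsed with 1% acetic acid; dye solubilised in Tris base pH 10.5; absorbance 510 nm; percent cell death.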

Regarding `COc1cccc2c1C(=O)c1c(O)c3c(c(O)c1C2=O)C[C@@](O)(C(=O)CO)C[C@@H]3O[C@H]1C[C@H](N)[C@H](O)[C@H](C)O1` [Doxorubicin, reference compound], in the assay on MDA-MB-231 cells [1], the cytotoxicity at 5 µM worked out at 80 ± 3.3%. In addition, in assay [2], the “Expression of BCL-2” value is “markedly reduced” and the “Expression of Survivin” value is given as “markedly reduced”. Also, the Sphere formation entry in the assay on MDA-MB-231 cells [3] is listed as “completely abrogated sphere formation”. Further, the cytotoxicity at 5 µM in the assay on MCF-7 cells was 85 ± 5.3%.
Regarding `COc1ccc(C(=O)c2c(-c3ccccc3)n(Cc3ccccc3)c(=O)c3c2c2ccccc2n3C)cc1` [9b, 2-Benzyl-4-(4-methoxybenzoyl)-9-methyl-3-phenyl-2,9-dihydro-1H-pyrido[3,4-b]indol-1-one], the cytotoxicity at 25 µM is 20.2 ± 2.16% in the assay with MDA-MB-231 cells [1], 39.8 ± 4.02% in the assay on 4T1 cells and 18.3 ± 3.05% with MCF-7 cells.
As to `Cn1c2ccccc2c2c(C(=O)c3ccc(F)cc3)c(-c3ccccc3)n(CCc3ccccc3)c(=O)c21` [10e, 4-(4-Fluorobenzoyl)-9-methyl-2-phenethyl-3-phenyl-2,9-dihydro-1H-pyrido[3,4-b]indol-1-one], the cytotoxicity at 25 µM in the assay with MDA-MB-231 cells [1] stood at 4 ± 0.41%; with 4T1 cells, 13.5 ± 1.16%; in the assay with MCF-7 cells, 8.92 ± 0.8%.
On the same counts, the results for `COc1ccc(C(=O)c2c(-c3ccccc3)n(CCc3ccccc3)c(=O)c3c2c2ccccc2n3C)cc1` [10b, 4-(4-Methoxybenzoyl)-9-methyl-2-phenethyl-3-phenyl-2,9-dihydro-1H-pyrido[3,4-b]indol-1-one] are 2.64 ± 0.7%, 49.9 ± 3.23% and 10.1 ± 2.2%.
In the same order, the values of `Cn1c2ccccc2c2c(C(=O)c3ccc(C(F)(F)F)cc3)c(-c3ccccc3)n(Cc3ccccc3)c(=O)c21` [9d, 2-Benzyl-9-methyl-3-phenyl-4-(4-(trifluoromethyl)benzoyl)-2,9-dihydro-1H-pyrido[3,4-b]indol-1-one] are 11.3 ± 0.53%, 15.5 ± 2.15% and 14.2 ± 1.03%.
On the same counts, the results for `Cn1c2ccccc2c2c(C(=O)c3ccccc3)c(-c3ccccc3)n(CCc3ccccc3)c(=O)c21` [10a, 4-Benzoyl-9-methyl-2-phenethyl-3-phenyl-2,9-dihydro-1H-pyrido[3,4-b]indol-1-one] are 3.66 ± 0.31%, 46.6 ± 2.18% and 1.67 ± 0.3%.
Take `Cn1c2ccccc2c2c(C(=O)c3ccc(C(F)(F)F)cc3)c(-c3ccccc3)n(CCc3ccccc3)c(=O)c21` [10d, 9-Methyl-2-phenethyl-3-phenyl-4-(4-(trifluoromethyl)benzoyl)-2,9-dihydro-1H-pyrido[3,4-b]indol-1-one]: the cytotoxicity at 25 µM with MDA-MB-231 cells [1] worked out at 11.5 ± 0.95%; in the assay on 4T1 cells it was 22 ± 2.05%; with MCF-7 cells, 9.32 ± 1%.
Consider `Cn1c2ccccc2c2c(C(=O)c3ccc(F)cc3)c(-c3ccccc3)n(Cc3ccccc3)c(=O)c21` [9e, 2-Benzyl-4-(4-fluorobenzoyl)-9-methyl-3-phenyl-2,9-dihydro-1H-pyrido[3,4-b]indol-1-one], for which the cytotoxicity at 25 µM in the assay with MDA-MB-231 cells [1] was 7.54 ± 0.71%; with 4T1 cells, 32.2 ± 4.11%; with MCF-7 cells, 2 ± 0.52%.

These data come from article PMC12461553 (RSC Advances, 2025).
